Structures are written as SMILES. Numbered stars: 1 amine (or outer) side, 2 acyl side, 3 side chain; on linkers, the order of the positions; unused ones are H or OH. Bridge positions count the residues as written; N and C are the ends. Square brackets hold non-standard residues; d marks the D form. Peptide text beside a SMILES is read from it. Trimesoyl = O=C(c1cc(C(=O)[*:2])cc(C(=O)[*:3])c1)[*:1]; Phe(4-F) = N[C@@H](Cc1ccc(F)cc1)C(=O)O; 2Nal = N[C@@H](Cc1ccc2ccccc2c1)C(=O)O; d2Nal = N[C@H](Cc1ccc2ccccc2c1)C(=O)O; X1 = CCCCCCC[C@H](N[*:1])C(=O)[*:2]; Phg = N[C@H](C(=O)O)c1ccccc1; dNle = CCCC[C@@H](N)C(=O)O; Nle = CCCC[C@H](N)C(=O)O; Orn = NCCC[C@H](N)C(=O)O; Dap = NC[C@H](N)C(=O)O; X2 = C(C[*:1])C[*:2]; βAla = NCCC(=O)O

Data on eight compounds can be found in ChEMBL document CHEMBL4842360, “Discovery of a Bicyclic Peptidyl Pan-Ras Inhibitor” (J Med Chem, 2021).

The nature of data set [1]: Drug localization in cytosol of human HeLa cells assessed as mean fluorescence intensity at 5 uM incubated for 2 hrs by flow cytometry relative to relative to extracellular concentration. It counts as ADME, subcellular. (Flow cytometry measures light scatter and fluorescence of single cells or particles in a stream.)
The subject of data set [2] is NCI-H358. Put plainly: Antiproliferative activity against human NCI-H358 cells incubated for 96 hrs by MTT assay. It counts as functional, cell-based. An outline of the steps: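 H358 cells at 5,000/well, grown overnight, treated with serially diluted peptide (0–40 μM) in 10% FBS medium for 96 h at 37 °C. MTT added for 4 h, formazan solubilized overnight in SDS-HCl, absorbance read at 570 nm.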

Data set [3] deals with NCI-H358. Put plainly: Antiproliferative activity against human NCI-H358 cells incubated for 96 hrs by Celltiter-Glo assay. It counts as functional, cell-based. Particulars: Homo sapiens, NCI-H358, 96 h; read-out: EC50; call rule not given here.
Data set [4] deals with T1, GTPase KRas (Homo sapiens, UniProt P01116, G12V). The data set is described as follows: biochemical.
T1 sequence (P01116 whole entry G12V): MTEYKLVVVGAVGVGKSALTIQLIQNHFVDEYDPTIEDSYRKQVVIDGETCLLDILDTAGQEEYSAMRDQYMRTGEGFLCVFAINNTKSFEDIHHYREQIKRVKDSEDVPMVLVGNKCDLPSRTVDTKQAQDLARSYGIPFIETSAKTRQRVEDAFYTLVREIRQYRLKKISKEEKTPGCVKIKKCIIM
Data set [5] deals with NCI-H1299. The data set is described as follows: Induction of apoptosis in human NCI-H1299 cells by MTT assay. It counts as functional, cell-based. (Tetrazolium assays rely on reduction of a dye to a coloured formazan, in cell work by metabolically active cells.)
The target in data set [6] is GTPase KRas (Homo sapiens, UniProt P01116, G12D). Put plainly: Binding affinity to recombinant human KRAS G12D mutant incubated for 0.5 hrs by ELISA.
GTPase KRas (Homo sapiens, UniProt P01116, G12D), sequence (P01116 whole entry G12D): as the sequence (P01116 whole entry G12V) above, with V12D counted along it
For data set [7], the system named is PANC-1. Put plainly: Antitumor activity against human PANC-1 cells xenografted in BALB/c mouse assessed as inhibition of cell growth at 40 mg/kg, iv administered once every 2 days for 4 weeks. It counts as functional. Particulars: PANC-1, iv, 672 h, read-out: GI. A general note: A xenograft is tissue or cells of one species grown in another, often human tumour cells in immunodeficient mice.

Data set [8] has as its target T1, GTPase KRas. Put plainly: Inhibition of GPPNP bound KRAS G12V mutant (unknown origin) assessed as reduction in KRAS/GST-fused Raf RBD interaction incubated for 2 hrs by HTRF assay.
Data set [9] has as its system NCI-H1299. Put plainly: Induction of apoptosis in human NCI-H1299 cells incubated for 24 hrs by MTT assay. It is filed as functional, cell-based. Particulars: NCI-H1299, 24 h.
The mark [10] stands for this setting: Homo sapiens, NCI-H358, 96 h, read-out: EC50.

As for `N=C(N)NCCC[C@@H]1NC(=O)[C@H](Cc2ccc3ccccc3c2)NC(=O)[C@@H](Cc2ccccc2)NC(=O)[C@H](Cc2ccccc2)NC(=O)[C@H](CCC(N)=O)NC(=O)[C@@H](CCCNC(=N)N)NC(=O)[C@H](CCCNC(=N)N)NC(=O)[C@@H](CCCNC(=N)N)NC1=O` (cyclo([2Nal]R[dR]R[dR]QF[dF])), the Drug uptake in data set [1] was 120%. The EC50 is the concentration needed to bring the measured effect to its halfway point. In general, Kd refers to the constant that tells how readily two partners part at equilibrium. As to `C[C@@H]1NC(=O)[C@@H](Cc2ccccc2)NC(=O)[C@@H]2CCCCNC(=O)c3cc(cc(c3)C(=O)N[C@H](Cc3ccc4ccccc4c3)C(=O)N[C@@H](CO)C(=O)N[C@@H](CCC(N)=O)C(=O)N[C@H](Cc3ccc4ccccc4c3)C(=O)N[C@@H](c3ccccc3)C(=O)N2)C(=O)NC[C@@H](C(=O)NCCC(=O)NCCC(=O)NC(CCCCN)C(N)=O)NC(=O)[C@H](CCCNC(=N)N)NC(=O)[C@@H](CCCNC(=N)N)NC1=O` (stereo partly drawn), the EC50 in data set [2] (setting [10]) turned out to be 29 µM; in [3], 22 µM. For the same compound, the Drug uptake entry in [1] is on record as “Active”. Also, in data set [4], the Kd came out at 140 nM. Turning to `C[C@@H]1NC(=O)[C@@H](Cc2ccccc2)NC(=O)[C@@H]2CCCCNC(=O)c3cc(cc(c3)C(=O)N[C@H](Cc3ccc4ccccc4c3)C(=O)N[C@@H](CO)C(=O)N[C@@H](CCC(N)=O)C(=O)N[C@H](Cc3ccc4ccccc4c3)C(=O)N[C@@H](c3ccccc3)C(=O)N2)C(=O)NC[C@@H](C(=O)N[C@@H](CCCN)C(=O)N[C@H](CCCNC(=N)N)C(=O)N[C@@H](Cc2ccc(F)cc2)C(=O)N[C@H](C)C(=O)N[C@@H](CCCCN)C(N)=O)NC(=O)[C@H](CCCNC(=N)N)NC(=O)[C@@H](CCCNC(=N)N)NC1=O` ([d2Nal]SQ[d2Nal][Phg]K[dF]A[dR]R[Dap][Orn][dR][Phe(4-F)][dA]K-NH2; linker N-6-11 via Trimesoyl), the Drug uptake entry in [1] is listed as “Active”. `CCCC[C@H]1NC(=O)[C@H](Cc2ccc(F)cc2)NC(=O)[C@H](CCCNC(=N)N)NC(=O)[C@@H](Cc2ccc3ccccc3c2)NC(=O)[C@H](CCCNC(=N)N)NC(=O)[C@H](CCCNC(=N)N)NC(=O)[C@H](CCCNC(=N)N)NC(=O)[C@@H](C)NC(=O)[C@H]([C@@H](C)O)NC(=O)[C@H](Cc2c[nH]c3ccccc23)NC(=O)[C@H](CCC(N)=O)NC1=O` (cyclo(WT[dA]RRR[d2Nal]R[Phe(4-F)][dNle]Q)) gave an EC50 in [5] of 3000 nM. For the compound `C[C@@H]1NC(=O)[C@@H](Cc2ccccc2)NC(=O)[C@@H]2CCCCNC(=O)c3cc(cc(c3)C(=O)N[C@H](Cc3ccc4ccccc4c3)C(=O)N[C@@H](CO)C(=O)N[C@@H](CCC(N)=O)C(=O)N[C@H](Cc3ccc4ccccc4c3)C(=O)N[C@@H](c3ccccc3)C(=O)N2)C(=O)NC[C@@H](C(=O)N[C@@H](CCN)CC(=O)N[C@H](CC(N)=O)C(=O)N[C@H](Cc2ccc(O)cc2)C(=O)N[C@@H](C(N)=O)[C@H](C)O)NC(=O)[C@H](CCCNC(=N)N)NC(=O)[C@@H](CCCNC(=N)N)NC1=O`, the concentration giving a half-maximal response (EC50) entry in data set [2] (nci-h358) is reported as “Not Active”. `C[C@H](NC(=O)[C@@H]1CNC(=O)c2cc3cc(c2)C(=O)N[C@H](Cc2ccc4ccccc4c2)C(=O)N[C@@H](CO)C(=O)N[C@@H](CCC(N)=O)C(=O)N[C@H](Cc2ccc4ccccc4c2)C(=O)N[C@@H](c2ccccc2)C(=O)N[C@@H](CCCCNC3=O)C(=O)N[C@H](Cc2ccccc2)C(=O)N[C@@H](C)C(=O)N[C@H](CCCNC(=N)N)C(=O)N[C@@H](CCCNC(=N)N)C(=O)N1)C(=O)N[C@H](CCCNC(=N)N)C(=O)N[C@H](Cc1ccccc1)C(=O)N[C@@H](Cc1ccc(F)cc1)C(N)=O`: the 50% effective concentration (EC50) in data set [2] (setting [10]) was 19 µM. As for `CCCCCCC[C@@H]1NC(=O)[C@@H]2CSCCCSC[C@H](NC(=O)[C@H](Cc3c[nH]c4ccccc34)NC(=O)[C@@H]3CCCN3C(=O)[C@H](CC(=O)O)NC(=O)[C@H](Cc3ccc(F)cc3)NC(=O)[C@H](CO)NC1=O)C(=O)NCCC(=O)N1CCC[C@H]1C(=O)N[C@@H](CCCC)C(=O)N2` (cyclo(C[X1]S[Phe(4-F)]DPWC[βAla]P[Nle]); linker 1-8 via X2), the Kd in data set [6] was 22 nM. Further, the inhibition in vivo at 40 mg/kg in data set [7] is 65%. By IC50 is commonly meant the point on the concentration scale where inhibition reaches its midpoint. On to `CC[C@@H](C)[C@@H]1NC(=O)[C@H](Cc2cn(CCc3c(C)[nH]c4cc(Cl)cc(Cl)c34)nn2)NC(=O)[C@@H](CC(N)=O)NC(=O)[C@H](CCCNC(=N)N)NC(=O)[C@H](Cc2ccccc2)NC(=O)[C@@H](CC(C)C)NC(=O)[C@@H](C)NC(=O)c2cc3cc(c2)C(=O)NC[C@@H](C(N)=O)NC(=O)[C@H](CCCNC(=N)N)NC(=O)[C@H](CCCNC(=N)N)NC(=O)[C@H](CCCNC(=N)N)NC(=O)[C@H](CCCNC(=N)N)NC(=O)[C@H](Cc2ccc4ccccc4c2)NC(=O)[C@H](Cc2ccccc2)NC(=O)C(CCCCNC3=O)NC(=O)[C@H](CC(=O)O)NC1=O` (stereo partly drawn), for which the IC50 in data set [8] was 3.4 µM. Further, in [9], a half-maximal response (EC50) required 8 µM.
